Bioassay records as filed in PubChem BioAssay.
MT stabilize HCS – microtubule stabilizers in HeLa cells; 0.83% of 200,000 active; HeLa tubulin immunostaining HCS, 24 h; share of cells brighter than vehicle mean+2SD; % tubulin-high responders, % at 10 µM;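 active = plate Z-score above 3 for both tubulin-high and condensed-nucleus cell shares, with cell loss under 80%, at 10 µM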;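 also: anti alpha tubulin signal scored within the nucleus-defined area of each cell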
Autophagy HCS – autophagy modulation, high-content screen; 0.98% of 190,000 active; calls only at 10 µM (by protocol); MEF GFP-LC3 puncta imaging; test concentration mostly 10 µM;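 active = percentage of spot-positive cells more than 3 SD above its plate mean, without a fluorescence outlier flag or 80% toxicity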;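 also: spot-positive cell cutoff set from DMSO-treated cells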
b-catenin transl – alters nuclear translocation of beta-catenin in HeLa cells; immunofluorescence imaging; nuclear translocation activity, % at 5 µM; 0.3% of 190,000 active;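 active = nuclear translocation activity above 50% at 5 µM, with a well cell count of 50 or more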;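 also: per-cell ratio of nuclear to cytoplasmic median beta-catenin stain intensity; plate controls were DMSO negative control for no effect and GSK-3 inhibitor IX positive control for full effect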
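Signal – beta-catenin immunofluorescence imaging with DAPI · Test system – human HeLa cell line · Dosing – 5 µM primary single dose, 0.1% DMSO, 0.02–20 µM confirmation series · Measure – % activation, nuclear-to-cytoplasmic median beta-catenin signal ratio per cell · Incubation – 24 h compound exposure at 37°C, 5% CO2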
Lmaj promast – inhibitors of Leishmania major promastigote growth; inhibition, % at 10 µM; 9% of 200,000 active; Leishmania major promastigotes, resazurin fluorescence viability; AID 1063; in the data active = inhibition above about 50%;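 also: promastigotes grown with compound for 44 hours at 28 °C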
Dynein cargo inh – dynein cargo transport inhibition; 3617.4 mouse cells, GR-EGFP nuclear translocation imaging; test concentration mostly 20 µM; stimulated with dexamethasone, 1 µM; hits give low values; 0.47% of 220,000 active; z-score, hits read low;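 active = plate z-score of nuclear minus cytoplasmic receptor signal below a set negative limit, without overly bright fluorescence or cell loss, cut at about -3.5 in these data, passing the limit was not always enough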;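 also: z-score of nuclear minus cytoplasmic ring GR-EGFP intensity difference per well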
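Medium: Induction medium lacking tetracycline, stripped serum | Probe or stimulus: 1.0 µM final dexamethasone stimulus | Schedule: 48 h induction, then 1 h compound, then 30 min agonist, 37 °C | Signal: Automated 10x imaging of fixed Hoechst-stained cells | Evaluation: Per-cell GR-EGFP intensity, nucleus versus surrounding cytoplasmic ring, well-averaged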
CHOP inhibitor – blocks CHOP induction under ER stress; CHO-K1 CHOP-promoter luciferase, tunicamycin-induced, 15-18 h; inhibition, % at 10 µM; 3.8% of 220,000 active; AID 2732;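 active = compounds that reduced the stress-induced luciferase reporter signal by more than about 70% of percent inhibition, limit read from the data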;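 also: 0% = tunicamycin plus vehicle and 100% = wells without tunicamycin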
The depositor's hits bear a star; i = inactive; · = no result shown; + = active, no number. The list is not random: actives were taken first. Their share in the collection is about 12%.

SMILES	MT stabilize HCS	Autophagy HCS	b-catenin transl	Lmaj promast	Dynein cargo inh	CHOP inhibitor
O=C(NCc1ccccc1)c1ccc(C2SCC(=O)N2Cc2ccccc2)cc1 (centres undefined)	3	i	5	97*	-0.58	35
CC(Sc1nc(N2CCOCC2)nc(N2CCOCC2)n1)C(=O)Nc1ccccc1 (centres undefined)	2	i	-1	10	2.6	15
O=[N+]([O-])c1ccc(N/N=C\c2cccnc2)nc1	2	i	-1	-5	-0.38	-18
COc1cccc(Nc2nnc(SCC(=O)N(CC(C)C)CC(C)C)s2)c1	2	i	-4	99*	-1	57
CCCCNCc1cc(OCC)c(OCC)cc1Br	4	i	1	7	-0.39	21
Cc1cc(C)c2[nH]c(=O)c(CN(Cc3cccs3)C(=S)NCC3CCCO3)cc2c1 (centres undefined)	6	i	0	53*	-0.44	35
CCc1cc(=O)oc2c(C)c(OCC(=O)N3CCCc4ccccc43)ccc12	1	i	2	89*	0.99	-6
CN1C2CCC1/C(=C/c1cccn1C)C(=O)/C2=C\c1cccn1C	3	i	0	20	1	-8
COc1ccc2[nH]c(=O)c(CN(Cc3cccs3)C(=S)NCC3CCCO3)cc2c1 (centres undefined)	·	·	0	·	0.19	3
O=C(CSc1nc2ccccc2c(=O)n1-c1ccc(F)cc1F)Nc1ccc2c(c1)CCC2	3	i	·	99*	-0.13	37
CC(=O)Nc1ccc(S(=O)(=O)NCc2ccc(C(=O)NC(C)c3ccccc3)cc2)cc1 (centres undefined)	3	i	-2	-3	0.62	13
O=C(Cn1nc(-c2ccccc2)c2ccccc2c1=O)Nc1ccccn1	2	i	-6	-1	0.12	21
Cc1ccc(Cl)cc1Nc1nc(-c2sc(NC(=O)c3ccco3)nc2C)cs1	12	i	-1	50	-0.8	39
CCOc1ncccc1C(=O)OCC(=O)Nc1cc(C(=O)OC)ccc1C(=O)OC	·	·	-6	·	·	·
NC(=NC(=O)c1ccc(OCC(F)(F)F)nc1)c1ccc(Cl)cc1	·	·	-1	·	-1.1	82*
CC1CCN(S(=O)(=O)c2cc(C(=O)N3CCN(c4ncccn4)CC3)ccc2Br)CC1	1	i	0	85*	0.17	38
O=C(Nc1ccc(C(=O)O)cc1)/C(=C\c1ccc([N+](=O)[O-])cc1)NC(=O)c1ccc(Br)cc1	4	i	·	1	1.3	16
N#CC1=C(N)c2ccccc2CC12CCCCC2	1	i	-4	8	-0.26	78*
COc1ccc(C2OC3=C(Nc4cc(C)c(C)cc4N3)C2=O)cc1 (centres undefined)	·	·	-3	·	-0.26	0
COc1ccc(-n2c(C)cc(-c3csc(NC(=O)c4ccc(S(=O)(=O)N(C)C)cc4)n3)c2C)cc1	3	i	0	63*	-1	-23
CCOC(=O)/C=C/C(=O)Nc1ccc(S(=O)(=O)Nc2c(C)cc(C)cc2C)cc1	2	i	0	34	-1.2	34
C=CCn1cc(C(=O)OCC)c(=O)c2ccc(F)cc21	4	i	0	2	0.56	13
CCN1C(=O)CC(N2CCN(c3ccc(C(=O)c4ccncc4)cc3)CC2)C1=O (centres undefined)	2	i	-2	73*	0.29	45
CCN(CC)CCCNC(=O)c1cc2c(=O)n(C)c3ccccc3c2n1C	4	i	·	35	-0.17	-17
CC1CCN(C(=O)CCc2ccc(Oc3cc([N+](=O)[O-])cc([N+](=O)[O-])c3)cc2)CC1	2	i	0	99*	-0.43	32
SMILES	MT stabilize HCS	Autophagy HCS	b-catenin transl	Lmaj promast	Dynein cargo inh	CHOP inhibitor
O=C(Nc1nnc(-c2ccc3c(c2)CCCC3)o1)C1CCCCC1	3	i	-6	38	-0.36	84*
Cc1nc(NCCCn2ccnc2)c2oc3ccccc3c2n1	3	i	0	88*	-0.15	0
Cc1c(Cl)cccc1Nc1nc(N)nc(CN2CCCCCC2)n1	1	i	3	81*	0.17	-12
Cc1cc(C)cc(NC(=O)c2ccc([N+](=O)[O-])o2)c1	3	i	4	100*	-0.91	-29
CC(C)(C)NC(=O)Cn1c(SCC(N)=O)nc2ccccc21	2	i	-2	-4	0.042	8
CCOc1ccc(C(=O)Nc2cccc(NC(=O)c3cccs3)c2)cc1[N+](=O)[O-]	2	i	-3	34	0.53	28
CCN(CC)S(=O)(=O)c1ccc(/C=C/C(=O)OCC(=O)N(C(C)C)C(C)C)cc1	2	i	-1	1	-0.38	22
Cc1ccccc1C(=O)N[C@H](C(=O)OCC(=O)c1ccc[nH]1)C(C)C	5	i	-5	-2	-0.28	14
CN(C(=O)/C(N=Nc1cccc(C(F)(F)F)c1)=C(\O)C(F)(F)F)c1ccccc1	1	i	0	0	-0.15	73*
CCOC(=O)c1c(=O)n(O)c2ccc(C)cc2[n+]1[O-]	3	i	·	-1	-0.12	20
COc1ccc(S(=O)(=O)N(Cc2ccccc2)Cc2nc3ccccc3c(=O)[nH]2)cc1	2	i	2	-1	-0.074	72*
Cc1ccc(C2=N/C(=C\c3cccnc3)C(=O)O2)cc1	2	i	0	66*	0.41	21
CC(C)(C)C(=O)Nc1sc2c(c1C#N)CCC2	1	i	1	-6	-0.22	41
COc1ccccc1N1CCN(C(=O)c2c(-c3ccccc3)noc2C)CC1	28*	i	126*	-2	-0.48	·
Cc1ccc(/C=N\Nc2nc3ccc(Cl)cc3[nH]2)o1	5	i	2	99*	-0.49	-2
N#C/C(=N\Nc1ccccc1)C(=N)N1CCCCCC1	·	·	2	·	0.21	-22
N#CC(C(=O)Nc1ccccc1)=C1CCCCC1	3	i	0	0	2.3	-16
O=C(COc1ccc(F)cc1)N1c2ccccc2CCc2ccccc21	8	i	-2	1	0.57	14
C=CCn1c(SCc2nc3sc(C(=O)O)c(C)c3c(=O)[nH]2)nnc1-c1ccccc1	3	+	-2	-8	1.9	-4
COc1ccccc1C(=O)NC(=S)/C=C1/N(C)c2ccccc2C1(C)C	2	i	·	78*	-0.21	73*
CNC(=S)NC1CC2CCC(C1)N2Cc1ccccc1 (centres undefined)	1	i	0	86*	-0.6	-9
CC(/C=C/c1ccco1)=N\NC(=O)COc1ccc(C)c(C)c1	1	i	0	-1	-0.66	-4
O=C(Cc1ccc(Br)cc1)NNC(=O)Nc1ccc(Cl)cc1	2	i	0	72*	-1	10
